Where a SMILES comes first, the peptide text is derived from it. Bridges are numbered along the chain shown (N, C = ends). [ ]: non-standard residue; d: D form. Oic = O=C(O)[C@@H]1C[C@@H]2CCCC[C@@H]2N1; Hyp = O=C(O)[C@@H]1C[C@@H](O)CN1; dTic = O=C(O)[C@H]1Cc2ccccc2CN1
Legend:
B2 bradykinin receptor [1] = target: T1, B2 bradykinin receptor (Cavia porcellus, UniProt O70526); assay: Binding affinity against [3H]bradykinin binding to bradykinin receptor B2 in guinea pig ileal membrane; format: cell membranes
T1 sequence (O70526 whole entry): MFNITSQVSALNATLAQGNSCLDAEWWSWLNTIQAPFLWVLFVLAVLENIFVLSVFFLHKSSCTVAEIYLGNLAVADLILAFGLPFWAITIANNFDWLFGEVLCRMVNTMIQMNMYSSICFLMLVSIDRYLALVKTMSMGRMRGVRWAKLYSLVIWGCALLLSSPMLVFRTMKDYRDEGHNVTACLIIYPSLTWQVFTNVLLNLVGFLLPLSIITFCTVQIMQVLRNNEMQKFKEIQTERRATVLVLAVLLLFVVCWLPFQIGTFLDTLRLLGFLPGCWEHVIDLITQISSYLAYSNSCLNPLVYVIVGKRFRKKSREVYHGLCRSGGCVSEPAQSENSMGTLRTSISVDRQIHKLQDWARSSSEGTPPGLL
How it was run: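 Competition binding against [³H]bradykinin on guinea pig ileal membrane preparations, with affinity given as Ki following a previously described method. The ileum expresses only B2 receptors.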

B2 bradykinin receptor [2] = target: T1, B2 bradykinin receptor; assay: Antagonism against bradykinin receptor B2 in guinea pig ileal tissue; format: functional; conditions: read-out: pA2 (converted)
How it was run: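 Functional antagonism recorded as pA2 in isolated guinea pig ileal tissue, a preparation that expresses only B2 receptors. The procedure follows conventional, previously reported methods.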

Compound	Ki (B2 bradykinin receptor [1])	Kb (B2 bradykinin receptor [2])
CN(CC(=O)N(C)[C@@H](Cc1ccccc1)C(=O)N[C@@H](CO)C(=O)N1Cc2ccccc2C[C@@H]1C(=O)N1C2CCCCC2C[C@H]1C(=O)N[C@@H](CCCN=C(N)N)C(=O)O)C(=O)[C@@H]1C[C@H](O)CN1C(=O)[C@@H]1CCCN1C(=O)[C@H](CCCN=C(N)N)NC(=O)[C@H](N)CCCN=C(N)N (some centres not stated)	1690 nM	
CC(NC(=O)[C@@H]1C[C@H](O)CN1C(=O)[C@@H]1CCCN1C(=O)[C@H](CCCN=C(N)N)NC(=O)[C@H](N)CCCN=C(N)N)C(=O)N[C@@H](Cc1ccccc1)C(=O)N[C@@H](CO)C(=O)N1Cc2ccccc2C[C@@H]1C(=O)N1C2CCCCC2C[C@H]1C(=O)N[C@@H](CCCN=C(N)N)C(=O)O (some centres not stated)	82.3 nM	
CC(NC(=O)[C@@H]1C[C@H](O)CN1C(=O)[C@@H]1CCCN1C(=O)[C@H](CCCN=C(N)N)NC(=O)[C@H](N)CCCN=C(N)N)C(=O)N[C@@](C)(Cc1ccccc1)C(=O)N[C@@H](CO)C(=O)N1Cc2ccccc2C[C@@H]1C(=O)N1C2CCCCC2C[C@H]1C(=O)N[C@@H](CCCN=C(N)N)C(=O)O (some centres not stated)	3030 nM	
CN(C(=O)CNC(=O)[C@@H]1C[C@H](O)CN1C(=O)[C@@H]1CCCN1C(=O)[C@H](CCCN=C(N)N)NC(=O)[C@H](N)CCCN=C(N)N)[C@@H](Cc1ccccc1)C(=O)N[C@@H](CO)C(=O)N1Cc2ccccc2C[C@@H]1C(=O)N1C2CCCCC2C[C@H]1C(=O)N[C@@H](CCCN=C(N)N)C(=O)O (some centres not stated)	26.5 nM	2510 nM
NC(N)=NCCC[C@@H](N)C(=O)N[C@@H](CCCN=C(N)N)C(=O)N[C@H]1CSSC[C@@H](C(=O)N2Cc3ccccc3C[C@@H]2C(=O)N2[C@H](C(=O)N[C@@H](CCCN=C(N)N)C(=O)O)C[C@@H]3CCCC[C@@H]32)NC(=O)[C@H](Cc2ccccc2)NC(=O)CNC(=O)[C@@H]2CCCN2C1=O (H-[dR]RCPGFC[dTic][Oic]R-OH; disulfide 3-7)		501 nM
N=C(N)NCCC[C@@H](N)C(=O)N[C@@H](CCCNC(=N)N)C(=O)N[C@H]1CSSC[C@@H](C(=O)N[C@@H](CO)C(=O)N2Cc3ccccc3C[C@@H]2C(=O)N2[C@H](C(=O)N[C@@H](CCCNC(=N)N)C(=O)O)C[C@@H]3CCCC[C@@H]32)NC(=O)CNC(=O)[C@@H]2CCCN2C1=O (H-[dR]RCPGCS[dTic][Oic]R-OH; disulfide 3-6)		240 nM
C[C@@](Cc1ccccc1)(NC(=O)CNC(=O)[C@@H]1C[C@H](O)CN1C(=O)[C@@H]1CCCN1C(=O)[C@H](CCCN=C(N)N)NC(=O)[C@H](N)CCCN=C(N)N)C(=O)N[C@@H](CO)C(=O)N1Cc2ccccc2C[C@@H]1C(=O)N1C2CCCCC2C[C@H]1C(=O)N[C@@H](CCCN=C(N)N)C(=O)O (some centres not stated)	0.54 nM	12.6 nM
CN(CC(=O)N[C@@H](Cc1ccccc1)C(=O)N[C@@H](CO)C(=O)N1Cc2ccccc2C[C@@H]1C(=O)N1C2CCCCC2C[C@H]1C(=O)N[C@@H](CCCN=C(N)N)C(=O)O)C(=O)[C@@H]1C[C@H](O)CN1C(=O)[C@@H]1CCCN1C(=O)[C@H](CCCN=C(N)N)NC(=O)[C@H](N)CCCN=C(N)N (some centres not stated)	30.8 nM	
NC(N)=NCCC[C@@H](N)C(=O)N[C@@H](CCCN=C(N)N)C(=O)N1CCC[C@H]1C(=O)N1C[C@H](O)C[C@H]1C(=O)NCC(=O)N[C@@H](Cc1ccccc1)C(=O)N[C@@H](CO)C(=O)N1Cc2ccccc2C[C@@H]1C(=O)N1[C@H](C(=O)N[C@@H](CCCN=C(N)N)C(=O)O)C[C@@H]2CCCC[C@@H]21 (H-[dR]RP[Hyp]GFS[dTic][Oic]R-OH)	0.08 nM	1.51 nM
